The source of these data is ChEMBL document CHEMBL1124415, “Acrylamide derivatives as antiallergic agents. 2. Synthesis and structure-activity relationships of N-[4-[4-(diphenylmethyl)-1-piperazinyl]butyl]-3-(3-pyridyl)acryl amides” (J Med Chem, 1989).

Where only a bound is given, the exact number is not on record here.

The species named for one experiment is Homo sapiens. In words: Inhibitory activity against histamine release in human basophil. It is filed as functional.
Settings: not given
In a few lines:
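Basophils from nonallergic human volunteers, washed in Tris-A buffer pH 7.4 (first wash with 4 mM EDTA), resuspended at 5-10 × 10^6 leukocytes/mL in Tris-ACM pH 7.6; preincubated with compound 15 min at 37 °C, then 45 min with anti-human IgE.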
Usually IC50 stands for the concentration that inhibits the measured activity by half. Regarding `CN1CCC(=C2c3ccccc3CC(=O)c3sccc32)CC1` [KETOTIFEN], the IC50 was more than 100000 nM.

Consider `Cc1ccc(/C=C/C(=O)NCCCCN2CCN(C(c3ccccc3)c3ccccc3)CC2)cn1` [TAGORIZINE], for which the IC50 turned out to be 34000 nM.

The subject of a further experiment is Rattus norvegicus. In words: Antiallergic activity by passive cutaneous anaphylaxis assay upon peroral administration of 20 mg/kg in rat. It is filed as functional. The note with it: route oral.
The inhibition in vivo is how much of the control response was suppressed. `Cc1ccc(/C=C/C=C/C(=O)NCCCN2CCN(C(c3ccccc3)c3ccccc3)CC2)cn1` came in with an inhibition in vivo at 20 mg/kg of 35.8%.

A word on the ED50: it is the midpoint of the dose-response relation. Low values mean an effect at a small dose, high ones a need for a large dose. In turn, `CN1CCC(=C2c3ccccc3CC(=O)c3sccc32)CC1` [KETOTIFEN] gave a 50% effective dose (ED50) of 16.3 mg/kg.

For a further experiment, the species on record is Rattus norvegicus. In words: ED50 value was measured in rat passive cutaneous anaphylaxis (PCA) by linear regression analysis. It counts as functional.
Settings: not given
Molecule `Cc1ccc(/C=C/C(=O)NCCCCN2CCN(C(c3ccccc3)c3ccccc3)CC2)cn1` [TAGORIZINE] displayed an ED50 of 3.3 mg/kg.

The subject of another experiment is Rattus norvegicus. In words: Antiallergic activity determined by passive cutaneous anaphylaxis assay upon peroral administration of 20 mg/kg in rat. It counts as functional. Particulars: route oral.
As to `O=C(/C=C/c1ccc(Cl)nc1)NCCCCN1CCN(C(c2ccccc2)c2ccccc2)CC1`, the inhibition in vivo at 20 mg/kg stood at 49.3%.

Turning to `O=C(/C=C/c1cccnc1)NCCCCN1CCN(C(c2ccccc2)c2ccc(F)cc2)CC1` (stereo not drawn), the inhibition in vivo at 20 mg/kg stood at 53.8%.

Regarding `COc1ccc(/C=C/C(=O)NCCCCN2CCN(C(c3ccccc3)c3ccccc3)CC2)cn1`, the inhibition in vivo at 20 mg/kg was 41%.

On to `Cc1ccc(/C=C/C(=O)NCCCCN2CCC(=C(c3ccccc3)c3ccccc3)CC2)cn1`, for which the inhibition in vivo at 20 mg/kg is 99.5%.

For `C/C(=C\c1cccnc1)C(=O)NCCCCN1CCN(C(c2ccccc2)c2ccccc2)CC1`, 20 mg/kg produced 78.9% inhibition in vivo.

Turning to `CCCOc1ccc(/C=C/C(=O)NCCCCN2CCN(C(c3ccccc3)c3ccccc3)CC2)cn1`, the inhibition in vivo at 20 mg/kg is 7.5%.

As for `O=C(/C=C/c1cncc(Cl)c1)NCCCCN1CCN(C(c2ccccc2)c2ccccc2)CC1`, testing at 20 mg/kg gave an inhibition in vivo of 66.4%.

`O=C(/C=C/C=C/c1cccnc1)NCCCN1CCN(C(c2ccccc2)c2ccccc2)CC1` came in with an inhibition in vivo at 20 mg/kg of 40.4%.

For the molecule `O=C(/C=C/c1ccc(-c2ccccc2)nc1)NCCCCN1CCN(C(c2ccccc2)c2ccccc2)CC1`, the inhibition in vivo at 20 mg/kg was determined as 3.2%.

With `Cc1ccc(C(c2ccc(C)cc2)N2CCN(CCCCNC(=O)/C=C/c3cccnc3)CC2)cc1`, 20 mg/kg produced 20.2% inhibition in vivo.

`O=C(/C=C/c1cccnc1)NCCCCN1CCC(OC(c2ccccc2)c2ccccc2)CC1` returned an inhibition in vivo at 20 mg/kg of 42.2%.

With `O=C(NCCCCN1CCN(C(c2ccccc2)c2ccccc2)CC1)/C(=C/c1cccnc1)c1ccccc1`, 20 mg/kg produced 58% inhibition in vivo.

`O=C(/C=C/c1ccc(Oc2ccccc2)nc1)NCCCCN1CCN(C(c2ccccc2)c2ccccc2)CC1`: at 20 mg/kg the inhibition in vivo was 45.6%.

In turn, `Cc1ccc(C(c2ccccc2)N2CCN(CCCCNC(=O)/C=C/c3cccnc3)CC2)cc1` (stereo not drawn) showed an inhibition in vivo at 20 mg/kg of 82.9%.

In the case of `CCSc1ccc(/C=C/C(=O)NCCCCN2CCN(C(c3ccccc3)c3ccccc3)CC2)cn1`, testing at 20 mg/kg gave an inhibition in vivo of 18.6%.

In turn, `CCOc1ccc(/C=C/C(=O)NCCCCN2CCN(C(c3ccccc3)c3ccccc3)CC2)cn1` gave an inhibition in vivo at 20 mg/kg of 33.9%.

With `O=C(/C=C/C=C/c1cccnc1)NCCCCN1CCN(C(c2ccccc2)c2ccccc2)CC1`, 20 mg/kg produced 66.4% inhibition in vivo.

As for `Cc1ccc(CCC(=O)NCCCCN2CCN(C(c3ccccc3)c3ccccc3)CC2)cn1`, at 20 mg/kg the inhibition in vivo was 24.9%.

Consider `O=C(CCc1cccnc1)NCCCCN1CCN(C(c2ccccc2)c2ccccc2)CC1`, for which the inhibition in vivo at 20 mg/kg was 28.1%.

`O=C(/C=C/c1cccnc1Cl)NCCCCN1CCN(C(c2ccccc2)c2ccccc2)CC1` yielded an inhibition in vivo at 20 mg/kg of less than 39.3%.

Consider `COc1ccc(C(c2ccccc2)N2CCN(CCCCNC(=O)/C=C/c3cccnc3)CC2)cc1` (stereo not drawn), for which the inhibition in vivo at 20 mg/kg amounted to 40.9%.

Consider `O=C(/C=C/c1cccnc1)NCCCCN1CCC(=C(c2ccccc2)c2ccccc2)CC1`, for which the inhibition in vivo at 20 mg/kg was 85.9%.

`O=C(/C=C/c1cncc(O)c1)NCCCCN1CCN(C(c2ccccc2)c2ccccc2)CC1` displayed an inhibition in vivo at 20 mg/kg of 28.8%.

In turn, `O=C(/C=C/c1cncc(F)c1)NCCCCN1CCN(C(c2ccccc2)c2ccccc2)CC1` had an inhibition in vivo at 20 mg/kg of 65%.

For `CCCCc1ccc(/C=C/C(=O)NCCCCN2CCN(C(c3ccccc3)c3ccccc3)CC2)cn1`, at 20 mg/kg the inhibition in vivo was 22.2%.

Consider `Cc1ccc(C(c2ccccc2)N2CCN(CCCCNC(=O)/C=C/c3ccc(C)nc3)CC2)cc1` (stereo not drawn), for which the inhibition in vivo at 20 mg/kg amounted to 73.9%.

Take `O=C(/C=C/c1cncc(Br)c1)NCCCCN1CCN(C(c2ccccc2)c2ccccc2)CC1`: at 20 mg/kg the inhibition in vivo was 47.5%.

`Cc1ncc(/C=C/C=C/C(=O)NCCCN2CCN(C(c3ccccc3)c3ccccc3)CC2)c(CO)c1O`: the inhibition in vivo at 20 mg/kg was found to be 9.8%.

For `Cc1ccc(/C=C/C=C/C(=O)NCCCCN2CCN(C(c3ccccc3)c3ccccc3)CC2)cn1`, testing at 20 mg/kg gave an inhibition in vivo of 68.8%.

Turning to `CNc1ncccc1/C=C/C(=O)NCCCCN1CCN(C(c2ccccc2)c2ccccc2)CC1`, the inhibition in vivo at 20 mg/kg is 45.2%.

With `Cc1ncccc1/C=C/C(=O)NCCCCN1CCN(C(c2ccccc2)c2ccccc2)CC1`, the inhibition in vivo at 20 mg/kg is 68.8%.

Take `Cc1cc(/C=C/C(=O)NCCCCN2CCN(C(c3ccccc3)c3ccccc3)CC2)cnc1C`: testing at 20 mg/kg gave an inhibition in vivo of 40.5%.

In the case of `Cc1ccc(/C=C/C(=O)NCCCCN2CCN(C(c3ccccc3)c3ccccc3)CC2)c(C)n1`, the inhibition in vivo at 20 mg/kg came out at 66.8%.

The molecule `COc1cncc(/C=C/C(=O)NCCCCN2CCN(C(c3ccccc3)c3ccccc3)CC2)c1` had an inhibition in vivo at 20 mg/kg of 7.6%.

For `O=C(/C=C/c1cccnc1)NCCCCN1CCC(C(O)(c2ccccc2)c2ccccc2)CC1`, the inhibition in vivo at 20 mg/kg worked out at 35.1%.

In the case of `CC(C)c1ccc(/C=C/C(=O)NCCCCN2CCN(C(c3ccccc3)c3ccccc3)CC2)cn1`, at 20 mg/kg the inhibition in vivo was 38.9%.

As to `Cc1cccc(C(c2ccccc2)N2CCN(CCCCNC(=O)/C=C/c3cccnc3)CC2)c1` (stereo not drawn), the inhibition in vivo at 20 mg/kg worked out at 19%.

As for `CC/C(=C\c1cccnc1)C(=O)NCCCCN1CCN(C(c2ccccc2)c2ccccc2)CC1`, the inhibition in vivo at 20 mg/kg is 67.8%.

`O=C(/C=C/c1cccnc1)NCCCCN1CCN(C(c2ccccc2)c2ccccc2)CC1`: the inhibition in vivo at 20 mg/kg is 62.3%.

Molecule `Cc1ncc(/C=C/C(=O)NCCCCN2CCN(C(c3ccccc3)c3ccccc3)CC2)c(CO)c1O` gave an inhibition in vivo at 20 mg/kg of 53.7%.

In turn, `Cc1ccc(C(c2ccccc2)N2CCN(CCCCNC(=O)/C=C/c3cccnc3)CC2)cc1C` (stereo not drawn) came in with an inhibition in vivo at 20 mg/kg of 5.4%.

The molecule `C/C(=C\C(=O)NCCCCN1CCN(C(c2ccccc2)c2ccccc2)CC1)c1cccnc1` gave an inhibition in vivo at 20 mg/kg of 52.2%.

`Cc1ncc(/C=C/C(=O)NCCCCN2CCN(C(c3ccccc3)c3ccccc3)CC2)c2c1OC(C)(C)OC2` had an inhibition in vivo at 20 mg/kg of 17%.

In the case of `O=C(/C=C/c1cccnc1)NCCCCN1CCN(C(c2ccccc2)c2ccc(Cl)cc2)CC1` (stereo not drawn), the inhibition in vivo at 20 mg/kg was 19.9%.

On to `Cc1ncc(/C=C/C=C/C(=O)NCCCCN2CCN(C(c3ccccc3)c3ccccc3)CC2)c(CO)c1O`, for which the inhibition in vivo at 20 mg/kg amounted to 16.4%.

`CCCc1ccc(/C=C/C(=O)NCCCCN2CCN(C(c3ccccc3)c3ccccc3)CC2)cn1`: testing at 20 mg/kg gave an inhibition in vivo of 44.4%.

As to `C/C(=C\c1ccc(C)nc1)C(=O)NCCCCN1CCN(C(c2ccccc2)c2ccccc2)CC1`, the inhibition in vivo at 20 mg/kg was 58.2%.

In the case of `CCC/C(=C\c1cccnc1)C(=O)NCCCCN1CCN(C(c2ccccc2)c2ccccc2)CC1`, 20 mg/kg produced 44.2% inhibition in vivo.

On to `CCCCCOc1ccc(/C=C/C(=O)NCCCCN2CCN(C(c3ccccc3)c3ccccc3)CC2)cn1`, for which at 20 mg/kg the inhibition in vivo was 14.9%.

In the case of `O=C(/C=C/c1cccnc1)NCCCCN1CCN(C(c2ccc(Cl)cc2)c2ccc(Cl)cc2)CC1`, the inhibition in vivo at 20 mg/kg was found to be 5.4%.

In turn, `Cc1ccc(/C=C/C(=O)NCCCCN2CCN(C(c3ccccc3)c3ccccc3)CC2)cn1` [TAGORIZINE] yielded an inhibition in vivo at 20 mg/kg of 81.9%.

The species named for the next experiment is Cavia porcellus. In words: Anti-histaminic activity was measured in guinea pig trachea. It counts as functional.
Settings: not given
In a few lines: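 Zig-zag guinea pig tracheal strips; histamine dose-response curves obtained before and 60 min after adding test compound.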
The molecule `CN1CCC(=C2c3ccccc3CC(=O)c3sccc32)CC1` [KETOTIFEN] displayed a concentration for half-maximal inhibition (IC50) of 1.6 nM.

Take `Cc1ccc(/C=C/C(=O)NCCCCN2CCN(C(c3ccccc3)c3ccccc3)CC2)cn1` [TAGORIZINE]: the half-maximal inhibitory concentration (IC50) was determined as 120 nM.
